Active and inactive are the calls of the source. No cut-off for these calls is given here.
Experiments:
Rattus norvegicus [1] = assay: Iron scavenging activity in 59Fe-ferritin-loaded rat assessed as iron mobilization level at 450 umol/kg, po dosed 1 hr after 59Fe-ferritin injection and measured 24 hrs after 59Fe-ferritin injection by gamma counting method relative to control; assay type: functional
In short: (§1)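 Male SD rats, 300 g, fasted overnight, given about 1 μC 59Fe-ferritin i.v. under isoflurane. Chelator gavaged 1 h later, then rats housed in metabolic cages; food returned 1 h after dosing. Killed 24 h after 59Fe-ferritin. Urine, faeces, liver and gut gamma-counted. 8 rats per condition.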

[2] = Drug uptake in rat bile treated with 150 umol/kg, po (R) -3,4-Dihydroxy-1-(1 -hydroxy-3-phenylpropan-2-yl)-2-methyl- pyridin-1-ium Chloride assessed as compound formation by LC/TOF/MS/MS analysis; assay type: ADME, organism-based; details: in vivo
In short: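 Bile collected from rats after an oral dose of 150 μmol/kg. Metabolites characterised by β-glucuronidase hydrolysis and LC-TOFMS/MS. M2/M1 ratio followed over 8 h.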

[3] = Metal chelating activity assessed as iron chelation
In short: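 Automated spectrophotometric titration at ca. 40 µM iron complex, 50 mm path. pH raised in 0.1-unit steps with 0.1 M KOH, 3 min equilibration per step, up to pH 12.0. Competition with metal hydrolysis species; spectra fitted over 400-700 nm using literature hydrolysis constants to give stability constants.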

Mus musculus [4] = assay: Toxicity in mouse assessed as reduction in erythrocyte population at 200 mg/kg, po dosed once daily for 2 months as 5 days per week schedule; details: in vivo, 120 h
Mus musculus [5] = assay: Toxicity in mouse assessed as reduction in eosinophils counts at 200 mg/kg, po dosed once daily for 2 months as 5 days per week schedule; details: in vivo, 120 h
Mus musculus [6] = assay: Toxicity in mouse assessed as increase in reticulocyte population at 200 mg/kg, po dosed once daily for 2 months as 5 days per week schedule; details: in vivo, 120 h
[7] = Toxicity in Sprague-Dawley rat assessed as induction of mortality at 200 mg/kg, po dosed once daily for 2 months as 5 days per week schedule; assay type: organism-based; details: in vivo, 120 h
Mus musculus [8] = assay: Toxicity in mouse assessed as reduction in neutrophils counts at 200 mg/kg, po dosed once daily for 2 months as 5 days per week schedule; details: in vivo, 120 h
Mus musculus [9] = assay: Toxicity in mouse assessed as reduction in lymphocytes counts at 200 mg/kg, po dosed once daily for 2 months as 5 days per week schedule; details: in vivo, 120 h
Mus musculus [10] = assay: Toxicity in mouse assessed as effect on platelet population at 200 mg/kg, po dosed once daily for 2 months as 5 days per week schedule; details: in vivo, 120 h
[11] = Drug metabolism in human liver microsomes assessed as oxidative metabolism incubated for 1 hr relative to deferiprone; assay type: ADME, Microsome
[12] = Drug metabolism in rat liver microsomes assessed as glucuronidation incubated for 1 hr relative to deferiprone; assay type: ADME, Microsome
In short: (§2)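 Compound incubated 1 h with rat or human liver microsomes, n = 4, mean ± SD. Glucuronide formed given as percentage of total chelator added. Oxidative metabolism assessed separately.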

Mus musculus [13] = assay: Toxicity in mouse assessed as reduction in total white cell counts at 200 mg/kg, po dosed once daily for 2 months as 5 days per week schedule; details: in vivo, 120 h
[14] = Drug metabolism in rat liver microsomes assessed as oxidative metabolism incubated for 1 hr relative to deferiprone; assay type: ADME, Microsome
Mus musculus [15] = assay: Toxicity in mouse assessed as reduction in monocytes counts at 200 mg/kg, po dosed once daily for 2 months as 5 days per week schedule; details: in vivo, 120 h
[16] = Drug metabolism in human liver microsomes assessed as glucuronidation incubated for 1 hr relative to deferiprone; assay type: ADME, Microsome; in short: as §2
Rattus norvegicus [17] = assay: Iron scavenging activity in 59Fe-ferritin-loaded rat assessed as iron mobilization level at 150 to 450 umol/kg, po dosed 1 hr after 59Fe-ferritin injection and measured 24 hrs after 59Fe-ferritin injection by gamma counting method relative to control; assay type: functional, organism-based; in short: as §1
[18] = Toxicity in Sprague-Dawley rat assessed as induction of histopathological changes in bone marrow at 25 to 116 mg/kg, po dosed daily for 4 weeks and measured after additional 4 weeks period in absence of drug; assay type: organism-based; details: in vivo, 672 h
[19] = Toxicity in Sprague-Dawley rat assessed as induction of histopathological changes in thymus at 25 to 116 mg/kg, po dosed daily for 4 weeks and measured after additional 4 weeks period in absence of drug; assay type: organism-based; details: in vivo, 672 h
[20] = Toxicity in Sprague-Dawley rat assessed as induction of histopathological changes in pancreas at 25 to 116 mg/kg, po dosed daily for 4 weeks and measured after additional 4 weeks period in absence of drug; assay type: organism-based; details: in vivo, 672 h

SMILES: Cc1c(O)c(O)cc[n+]1[C@@H](CO)CC(C)C.[Cl-]
- Activity (Rattus norvegicus [1]): 8.2%

SMILES: Cc1c(O[C@@H]2O[C@H](C(=O)O)[C@@H](O)[C@H](O)[C@H]2O)c(=O)ccn1[C@@H](CO)Cc1ccccc1
- Drug uptake [2]: Metabolite_Detected
- Activity [3]: inactive

SMILES: Cc1c(O)c(O)cc[n+]1[C@@H](C)CO.[Cl-]
- Activity (Rattus norvegicus [1]): 11.9%

SMILES: CCc1c(O)c(O)cc[n+]1[C@H](CO)Cc1ccccc1.[Cl-]
- Activity (Rattus norvegicus [1]): 13.1%

SMILES: Cc1c(O)c(O)cc[n+]1[C@@H](CO)C(C)C.[Cl-]
- Activity (Rattus norvegicus [1]): 8%

SMILES: Cc1c(O)c(O)cc[n+]1[C@H](CO)Cc1ccccc1.[Cl-]
- Activity (Mus musculus [4]): Non-Toxic
- Activity (Mus musculus [5]): Non-Toxic
- Activity (Mus musculus [6]): Non-Toxic
- Activity [7]: Non-Toxic
- Activity (Mus musculus [8]): Non-Toxic
- Activity (Mus musculus [9]): Non-Toxic
- Activity (Rattus norvegicus [1]): 12.8%
- Activity (Mus musculus [10]): Non-Toxic
- Drug metabolism [11]: Metabolite_Detected
- Drug metabolism [12]: Metabolite_Detected
- Activity (Mus musculus [13]): Non-Toxic
- Drug metabolism [14]: Metabolite_Detected
- Activity (Mus musculus [15]): Non-Toxic
- Drug metabolism [16]: Metabolite_Detected

SMILES: CCc1c(O)c(O)cc[n+]1[C@@H](CO)Cc1ccccc1.[Cl-]
- Activity (Rattus norvegicus [17]): Dose-dependent effect
- Activity (Rattus norvegicus [1]): 22.3%

SMILES: Cc1c(O)c(O)cc[n+]1CCO.[Cl-]
- Activity (Rattus norvegicus [1]): 4%

SMILES: CCc1c(O)c(O)cc[n+]1[C@@H](CO)C(C)C.[Cl-]
- Activity (Rattus norvegicus [1]): 10.6%

SMILES: CCc1c(O)c(O)cc[n+]1CCO.[Cl-]
- Activity (Rattus norvegicus [1]): 2.4%

SMILES: Cc1c(O)c(=O)ccn1[C@@H](CO[C@@H]1O[C@H](C(=O)O)[C@@H](O)[C@H](O)[C@H]1O)Cc1ccccc1
- Drug uptake [2]: Metabolite_Detected
- Activity [3]: Active

SMILES: CCc1c(O)c(O)cc[n+]1[C@H](CO)CC(C)C.[Cl-]
- Activity (Rattus norvegicus [1]): 10.3%

SMILES: CCc1c(O)c(O)cc[n+]1[C@@H](CO)CC(C)C.[Cl-]
- Activity (Rattus norvegicus [1]): 13.6%

SMILES: Cc1c(O)c(=O)ccn1C [DEFERIPRONE]
- Activity [18]: Non-Toxic
- Activity [7]: Non-Toxic
- Activity (Rattus norvegicus [1]): 11.8%
- Activity [19]: Non-Toxic
- Activity [20]: Non-Toxic

SMILES: CCc1c(O)c(O)cc[n+]1[C@H](CO)[C@@H](C)CC.[Cl-]
- Activity (Rattus norvegicus [1]): 5.5%

SMILES: Cc1c(O)c(O)cc[n+]1[C@H](CO)CC(C)C.[Cl-]
- Activity (Rattus norvegicus [1]): 5.8%

SMILES: Cc1c(O)c(O)cc[n+]1[C@H](CO)C(C)C.[Cl-]
- Activity (Rattus norvegicus [17]): Dose-dependent effect
- Activity (Rattus norvegicus [1]): 18.7%

SMILES: CCc1c(O)c(O)cc[n+]1[C@H](C)CO.[Cl-]
- Activity (Rattus norvegicus [1]): 10.5%

SMILES: CC[C@H](C)[C@@H](CO)[n+]1ccc(O)c(O)c1C.[Cl-]
- Activity (Rattus norvegicus [1]): 10.8%

SMILES: CCc1c(O)c(O)cc[n+]1[C@H](CO)C(C)C.[Cl-]
- Activity (Rattus norvegicus [1]): 7.9%

SMILES: CCc1c(O)c(O)cc[n+]1[C@@H](C)CO.[Cl-]
- Activity (Rattus norvegicus [1]): 16%

SMILES: Cc1c(O)c(O)cc[n+]1[C@H](C)CO.[Cl-]
- Activity (Rattus norvegicus [1]): 6.5%

Reference: ChEMBL document CHEMBL4376902, “CN128: A New Orally Active Hydroxypyridinone Iron Chelator” (J Med Chem, 2020)
